These compounds were tested against T1, OR2L13 (Homo sapiens) (UniProt Q8N349). Settings: stereoisomer not certain.
T1 sequence (whole entry): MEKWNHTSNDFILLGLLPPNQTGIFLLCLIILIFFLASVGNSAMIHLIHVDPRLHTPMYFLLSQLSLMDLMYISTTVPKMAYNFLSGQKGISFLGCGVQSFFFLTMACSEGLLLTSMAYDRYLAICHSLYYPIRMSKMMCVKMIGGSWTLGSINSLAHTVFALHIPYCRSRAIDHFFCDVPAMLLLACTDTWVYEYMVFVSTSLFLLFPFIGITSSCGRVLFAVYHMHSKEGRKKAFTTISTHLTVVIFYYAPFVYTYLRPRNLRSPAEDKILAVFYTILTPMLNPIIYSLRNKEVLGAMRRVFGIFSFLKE
In short: (§1)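 Assay methods differ from source to source, frequently being transient luciferase assays in mammalian cell lines. For each receptor–molecule pair, the label responsive (active) applies when the original authors judged the measured signal statistically different from baseline, and non-responsive (inactive) applies otherwise.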

Odorant receptor agonist call, inactive:
CC(=O)O, CC(C)=CCCC(C)=CCCC(C)=CCO, Cc1cccc(C)c1C, Cc1cnc(C)cn1, CCC(O)CC, CCC(C)CO (stereo not drawn), COc1ccc2[nH]cc(CCNC(C)=O)c2c1, CCCC(=O)CC, CCCCCCCCCCCC(=O)O, CC1=CCC2CC1C2(C)C (stereo not drawn), CCCCCCCCCC(=O)OCC, CCCCCCCCCCCCCCCC(=O)OCC, CCCCCCCC(=O)OCC, C=C(C)C1CC=C(C)CC1 (stereo not drawn), CCCCCCCCCCCCCCCCCC(=O)OCC, C=C1CCC2CC1C2(C)C (stereo not drawn), CCCCCCCCCCCC(=O)OC, CCCCCCCCCCCCCCC(=O)O, CC(O)C(=O)[O-].[H+] (stereo not drawn), CCCCOCC(C)O (stereo not drawn), CCCCC(=O)C(C)=O, CCCCCCCCCC(=O)OC, CCCCCCCCCCCCCC(=O)O

Each compound was assayed against T2, OR2M3 (Homo sapiens) (UniProt Q8NG83). Settings: stereoisomer not certain.
T2 sequence (whole entry): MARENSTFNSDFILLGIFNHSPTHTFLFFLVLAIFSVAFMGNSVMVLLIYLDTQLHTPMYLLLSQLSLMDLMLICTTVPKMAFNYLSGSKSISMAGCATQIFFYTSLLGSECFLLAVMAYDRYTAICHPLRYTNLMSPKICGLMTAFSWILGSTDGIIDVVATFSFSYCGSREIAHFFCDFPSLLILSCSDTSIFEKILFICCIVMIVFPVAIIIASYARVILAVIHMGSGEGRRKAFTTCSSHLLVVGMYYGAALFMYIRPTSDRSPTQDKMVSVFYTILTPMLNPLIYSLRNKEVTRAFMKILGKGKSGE
In short: as §1

Odorant receptor agonist call, inactive:
CC(=O)O, CC(=O)OCC=Cc1ccccc1, COCCC(C)(C)S, CCCCCCC1CCC(=O)O1 (stereo not drawn), CCCCCCCC1CCC(=O)O1 (stereo not drawn), CC(=O)OCCC(C)C, CCC(C)CO (stereo not drawn), CC1=CCC2CC1C2(C)C (stereo not drawn), O=C(O)CCc1ccccc1, CCCCCCCCCC(=O)OCC, CCOC(=O)C1CCCCC1, CCCCCCCC(=O)OCC, C=C(C)C1CC=C(C)CC1 (stereo not drawn), CCOC(=O)C(C)CC (stereo not drawn), CCCSSSC, CCCCCC=CCCC=O, CCCSSSCCC, C=C1CCC2CC1C2(C)C (stereo not drawn), CSSc1ccoc1C, COc1nccnc1C(C)C
